Reference: ChEMBL document CHEMBL1144398, “Structure-based design, parallel synthesis, structure-activity relationship, and molecular modeling studies of thiocarbamates, new potent non-nucleoside HIV-1 reverse transcriptase inhibitor isosteres of phenethylthiazolylthiourea derivatives” (J Med Chem, 2005)

How the values were obtained:
MT4 [1] = assay: Cytotoxic concentration required to reduce the viability of mock infected MT-4 cells determined by MTT method; type: functional; conditions: Homo sapiens
In short: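 Viability of mock-infected MT-4 cells, assayed in parallel with the antiviral test, read by MTT. CC50 is the concentration that lowers viability by 50%. Values are means of three separate experiments, with variation among triplicates under 10%. The highest concentration tested was 100 µM.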

MT4 [2] = assay: Ratio of CC50 to that of EC50 determined in MT-4 cells; type: functional
In short: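 Selectivity index, calculated as CC50/EC50. CC50 came from MTT viability of mock-infected MT-4 cells and EC50 from MTT-read protection of HIV-1-infected MT-4 cells from cytopathogenicity, with both run in parallel. Values are means of three experiments.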

MT4 [3] = assay: Effective concentration require to protect MT-4 cells from human immunodeficiency virus type 1 induced cytopathogenicity was determined by MTT method; type: functional, cell-based
In short: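 MT-4 cells infected with HIV-1, with test compounds added. Protection from virus-induced cytopathogenicity was read by MTT. EC50 is the concentration giving 50% protection. Values are means of three separate experiments, with variation among triplicates under 10%. Trovirdine served as the reference.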

| Structure (SMILES) | CC50 (MT4 [1]) [µM] | SI (MT4 [2]) | EC50 (MT4 [3]) [µM] |
| --- | --- | --- | --- |
| O=C1c2ccccc2C(=O)N1CCOC(=S)Nc1ccccc1Cl | > 100 | >5.9 | 17 |
| Cc1cccc2c1C(=O)N(CCO/C(S)=N/c1ccc(Cl)cc1)C2=O | > 100 | >2000 | 0.05 |
| COc1ccc(NC(=S)OCCN2C(=O)c3ccccc3C2=O)cc1 | > 100 | >3333 | 0.03 |
| CC(=O)c1ccc(NC(=S)OCCN2C(=O)c3ccccc3C2=O)cc1 | > 100 | >714 | 0.14 |
| N#Cc1ccc(/N=C(/S)OCCNC(=O)c2ccccc2C(=O)O)cc1 | > 100 | >1000 | 0.1 |
| CSc1cccc(NC(=S)OCCNC(=O)c2ccccc2C(=O)O)c1 | > 100 | >9.1 | 11 |
| O=C(O)c1ccccc1C(=O)NCCO/C(S)=N\c1ccc(OCc2ccccc2)cc1 | > 100 | >200 | 0.5 |
| Cc1ccc2c(c1)C(=O)N(CCO/C(S)=N/c1ccc([N+](=O)[O-])cc1)C2=O | 80 | >8000 | 0.01 |
| CC(CN1C(=O)c2ccccc2C1=O)O/C(S)=N/c1ccc(C#N)cc1 (configuration not stated) | > 100 | >2.7 | 36 |
| CSc1cccc(NC(=S)OCCN2C(=O)c3ccccc3C2=O)c1 | > 100 | >14.3 | 7 |
| COc1cccc(NC(=S)OCCN2C(=O)c3ccccc3C2=O)c1 | > 100 | >25 | 4 |
| CCOc1ccc(NC(=S)OCCNC(=O)c2ccccc2C(=O)O)cc1 | > 100 | 50 | 2 |
| O=C1c2ccccc2C(=O)N1CCCOC(=S)Nc1ccccc1 | > 100 | – | > 100 |
| COC(=O)c1cccc(NC(=S)OCCN2C(=O)c3ccccc3C2=O)c1 | > 100 | >4.8 | 21 |
| O=C1c2ccccc2C(=O)N1CCOC(=S)Nc1cccc2ccccc12 | > 100 | >15.4 | 6.5 |
| Cc1ccc(NC(=S)OCCNC(=O)c2ccccc2C(=O)O)cc1 | > 100 | >250 | 0.4 |
| CCN(CC)c1ccc(NC(=S)OCCN2C(=O)c3ccccc3C2=O)cc1 | > 100 | >71 | 1.4 |
| O=C(O)c1ccccc1C(=O)NCCO/C(S)=N\c1cccc(Cl)c1 | > 100 | >33.3 | 3 |
| CCc1ccc(NC(=S)OCCNC(=O)c2ccccc2C(=O)O)cc1 | > 100 | >333 | 0.3 |
| O=C1CCC(=O)N1CCOC(=S)Nc1ccc(Cl)cc1 | > 100 | >42 | 2.4 |
| O=C1c2ccccc2C(=O)N1CCOC(=S)Nc1cccc(C(F)(F)F)c1 | > 100 | >7.7 | 13 |
| CN(C)c1ccc(NC(=S)OCCN2C(=O)c3ccccc3C2=O)cc1 | > 100 | >167 | 0.6 |
| O=C(O)c1ccccc1C(=O)NCCO/C(S)=N\c1ccc(Cl)cc1 | > 100 | >1000 | 0.1 |

| Structure (SMILES) | CC50 (MT4 [1]) [µM] | SI (MT4 [2]) | EC50 (MT4 [3]) [µM] |
| --- | --- | --- | --- |
| Cc1ccccc1/N=C(/S)OCCNC(=O)c1ccccc1C(=O)O | > 100 | >3.7 | 27 |
| CC(C)c1ccc(NC(=S)OCCNC(=O)c2ccccc2C(=O)O)cc1 | > 100 | >27 | 3.7 |
| Cc1cccc(NC(=S)OCCN2C(=O)c3ccccc3C2=O)c1 | > 100 | >66.7 | 1.5 |
| CC(CN1C(=O)c2ccccc2C1=O)O/C(S)=N/c1ccc(Cl)cc1 (configuration not stated) | > 100 | >58.8 | 1.7 |
| O=C1c2ccccc2C(=O)N1COC(=S)Nc1ccc([N+](=O)[O-])cc1 | 23 | – | > 23 |
| O=C(O)c1ccccc1C(=O)NCCO/C(S)=N\c1ccccc1 | > 100 | >33.3 | 3 |
| O=C(O)c1ccccc1C(=O)NCCO/C(S)=N\c1ccc(Br)cc1 | > 100 | >1000 | 0.1 |
| Cc1ccc(/N=C(\S)OC(C)CN2C(=O)c3ccccc3C2=O)cc1 (configuration not stated) | > 100 | >2.1 | 48 |
| O=C(O)c1ccccc1C(=O)NCCO/C(S)=N\c1ccc(F)cc1 | > 100 | >400 | 0.25 |
| O=C1C2C3C=CC(C3)C2C(=O)N1CCOC(=S)Nc1ccc([N+](=O)[O-])cc1 (configuration not stated) | > 100 | – | > 100 |
| COC(=O)c1ccccc1/N=C(/S)OCCN1C(=O)c2ccccc2C1=O | 45 | – | > 45 |
| O=C(O)c1ccccc1C(=O)NCCO/C(S)=N\c1ccccc1F | > 100 | >200 | 0.5 |
| Cc1cccc(NC(=S)OCCNC(=O)c2ccccc2C(=O)O)c1 | > 100 | >20 | 5 |
| O=C(O)c1ccccc1C(=O)NCCO/C(S)=N\c1ccc([N+](=O)[O-])cc1 | > 100 | >333 | 0.3 |
| CC(COC(=S)Nc1ccc(Cl)cc1)N1C(=O)c2ccccc2C1=O (configuration not stated) | 44 | 880 | 0.05 |
| COc1ccccc1/N=C(/S)OCCNC(=O)c1ccccc1C(=O)O | > 100 | >1.5 | 65 |
| O=C1c2ccccc2C(=O)N1CCOC(=S)NC1CCCCC1 | > 100 | >333 | 0.3 |
| COc1cccc(NC(=S)OCCNC(=O)c2ccccc2C(=O)O)c1 | > 100 | >38.5 | 2.6 |
| CCOC(=O)c1ccc(NC(=S)OCCN2C(=O)c3ccccc3C2=O)cc1 | > 100 | >4.3 | 23 |
| O=C1c2ccccc2C(=O)N1CCOC(=S)Oc1ccc(Cl)cc1 | > 100 | – | > 100 |
| CC(C)c1ccc(NC(=S)OCCN2C(=O)c3ccccc3C2=O)cc1 | 94 | 2350 | 0.04 |
| CC(CN1C(=O)c2ccccc2C1=O)O/C(S)=N/c1ccc(Br)cc1 (configuration not stated) | > 100 | >43.5 | 2.3 |
| O=C(O)c1ccccc1C(=O)NCCO/C(S)=N\c1ccccc1[N+](=O)[O-] | > 100 | – | > 100 |

| Structure (SMILES) | CC50 (MT4 [1]) [µM] | SI (MT4 [2]) | EC50 (MT4 [3]) [µM] |
| --- | --- | --- | --- |
| Cc1ccccc1/N=C(/S)OCCN1C(=O)c2ccccc2C1=O | > 100 | >27 | 3.7 |
| COc1ccccc1/N=C(/S)OCCN1C(=O)c2ccccc2C1=O | > 100 | >17.9 | 5.6 |
| O=C1C2CC=CCC2C(=O)N1CCOC(=S)Nc1ccc(Br)cc1 (configuration not stated) | > 100 | >43 | 2.3 |
| O=C1c2ccccc2C(=O)N1CCOC(=S)Nc1ccccc1Br | > 100 | >7.1 | 14 |
| O=C1C2C3C=CC(C3)C2C(=O)N1CCOC(=S)Nc1ccc(Cl)cc1 (configuration not stated) | > 100 | >1.5 | 68 |
| O=C1c2ccccc2C(=O)N1CCO/C(S)=N\c1ccccc1F | > 100 | >33 | 3 |
| CC(CO/C(S)=N/c1ccc([N+](=O)[O-])cc1)N1C(=O)c2ccccc2C1=O (configuration not stated) | > 100 | >167 | 0.6 |
| Cc1ccc(OC(=S)OCCN2C(=O)c3ccccc3C2=O)cc1 | > 100 | – | > 100 |
| O=C1C2CC=CCC2C(=O)N1CCOC(=S)Nc1ccc(Cl)cc1 (configuration not stated) | > 100 | >10.6 | 9.4 |
| Cc1ccc2c(c1)C(=O)N(CCOC(=S)Nc1ccc(Cl)cc1)C2=O | > 100 | >4000 | 0.025 |
| O=C1c2ccccc2C(=O)N1CCOC(=S)Nc1cccc(Cl)c1 | > 100 | >50 | 2 |
| Cc1cccc2c1C(=O)N(CCO/C(S)=N/c1ccc([N+](=O)[O-])cc1)C2=O | 71 | 1014 | 0.07 |
| CCOc1ccc(NC(=S)OCCN2C(=O)c3ccccc3C2=O)cc1 | > 100 | >14.3 | 7 |
| O=C1c2ccccc2C(=O)N1CCO/C(S)=N\c1ccccc1C(F)(F)F | > 100 | >1.5 | 65 |
| O=C1c2ccccc2C(=O)N1CCO/C(S)=N\c1ccccc1[N+](=O)[O-] | > 100 | – | > 100 |
| O=C1c2ccccc2C(=O)N1CCOC(=S)Nc1cccc([N+](=O)[O-])c1 | > 100 | >167 | 0.6 |
| O=C1c2ccccc2C(=O)N1CCOC(=S)Nc1ccc(C(F)(F)F)cc1 | > 100 | >2500 | 0.04 |
| CC(C)c1ccccc1/N=C(/S)OCCN1C(=O)c2ccccc2C1=O | > 100 | >2.3 | 43 |
| CC(=O)c1cccc(NC(=S)OCCN2C(=O)c3ccccc3C2=O)c1 | > 100 | >23 | 4.3 |
| COC(=O)c1ccccc1/N=C(/S)OCCNC(=O)c1ccccc1C(=O)O | > 100 | – | > 100 |
| COC(=O)c1cccc(NC(=S)OCCNC(=O)c2ccccc2C(=O)O)c1 | > 100 | – | > 100 |
| CCc1ccc(NC(=S)OCCN2C(=O)c3ccccc3C2=O)cc1 | > 100 | >1250 | 0.08 |
| COc1ccc(NC(=S)OCCNC(=O)c2ccccc2C(=O)O)cc1 | > 100 | >500 | 0.2 |
